Source: PubChem BioAssay (several laboratories)
Apaf-1 inh: blocks human Apaf-1 apoptosome activity; O14727; reconstituted apoptosome caspase-3 activity, DEVD-Rh110 fluorescence; inhibition, % at 20 µM; 0.71% of 330,000 active; AID 489030; active = inhibition of at least 40% at 20 µM;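 note: plate controls were DMSO wells for no effect and DEVD-CHO caspase inhibitor wells for full effect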
Target sequence (O14727 whole entry, looked up): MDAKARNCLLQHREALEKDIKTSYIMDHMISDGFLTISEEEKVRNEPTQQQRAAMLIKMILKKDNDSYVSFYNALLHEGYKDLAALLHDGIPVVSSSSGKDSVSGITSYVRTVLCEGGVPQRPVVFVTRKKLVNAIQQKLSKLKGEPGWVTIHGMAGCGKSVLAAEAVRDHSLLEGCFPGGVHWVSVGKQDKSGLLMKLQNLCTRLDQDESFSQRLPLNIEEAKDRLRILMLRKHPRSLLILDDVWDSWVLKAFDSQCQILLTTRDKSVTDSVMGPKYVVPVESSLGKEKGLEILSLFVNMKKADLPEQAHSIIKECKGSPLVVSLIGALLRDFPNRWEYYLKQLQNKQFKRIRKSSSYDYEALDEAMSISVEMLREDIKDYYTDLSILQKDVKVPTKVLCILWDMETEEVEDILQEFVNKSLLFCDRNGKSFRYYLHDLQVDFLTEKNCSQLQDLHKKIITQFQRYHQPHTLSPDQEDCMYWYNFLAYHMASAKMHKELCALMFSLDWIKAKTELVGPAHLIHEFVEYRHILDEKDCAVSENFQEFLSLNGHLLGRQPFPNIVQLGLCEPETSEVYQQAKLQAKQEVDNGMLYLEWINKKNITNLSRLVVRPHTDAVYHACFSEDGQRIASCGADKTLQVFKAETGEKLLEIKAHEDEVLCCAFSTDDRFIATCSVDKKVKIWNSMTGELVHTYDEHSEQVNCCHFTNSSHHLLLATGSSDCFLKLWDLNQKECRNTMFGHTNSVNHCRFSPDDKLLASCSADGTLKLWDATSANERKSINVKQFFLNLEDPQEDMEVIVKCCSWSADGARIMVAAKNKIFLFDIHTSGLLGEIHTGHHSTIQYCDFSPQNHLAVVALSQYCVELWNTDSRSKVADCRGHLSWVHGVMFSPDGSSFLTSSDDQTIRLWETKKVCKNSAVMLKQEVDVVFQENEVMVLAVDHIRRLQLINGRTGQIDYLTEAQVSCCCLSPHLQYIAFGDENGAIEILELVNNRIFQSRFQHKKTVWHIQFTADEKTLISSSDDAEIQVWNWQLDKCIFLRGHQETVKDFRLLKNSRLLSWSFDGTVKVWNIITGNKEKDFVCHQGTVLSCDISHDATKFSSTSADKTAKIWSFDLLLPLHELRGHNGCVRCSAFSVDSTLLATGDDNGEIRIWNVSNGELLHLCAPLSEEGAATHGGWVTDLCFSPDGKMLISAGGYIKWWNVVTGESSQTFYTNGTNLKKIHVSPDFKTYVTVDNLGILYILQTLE
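Assay system: Apoptosome proteins | Medium: pH 7.5 Hepes buffer with CHAPS, BSA, DTT | Also added: Cytochrome c and DEVD-Rh110 substrate | Times: 30 min plus 50 min, RT | Detection: Rhodamine 110 fluorescence at Ex 480/Em 540 nm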
MIN6 prolif-1: inducers of beta-cell replication in MIN6 cells | MIN6 cells proliferation, ATPlite luminescence, 48 h; cells starved in 0.2% serum; 100% = growth in 10% serum | proliferation, % at 10 µM | 0.29% of 330,000 active;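 active = compounds whose signal lies at least 3.5 SD above the mean of all wells on their plate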;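 note: 0% = DMSO-treated cells in low-serum medium and 100% = 10% serum control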
Exocytosis inh: blocks lytic granule exocytosis; TALL-104 LAMP-1 surface exposure, flow cytometry; cells stimulated with thapsigargin and PMA; 0.66% of 360,000 active; inhibition, % at 10 µM; AID 651702;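 active = inhibition above about 55%, limit read from the data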
iPSC survival up: enhancers of human iPSC single-cell survival. hiPSC single-cell survival, ATPlite luminescence; 100% = ROCK inhibitor wells, 0% = DMSO. survival enhancement, % at 20 µM. 0.044% of 360,000 active. AID 602274; in the data active = survival enhancement above about 18%;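 note: cells exposed to compounds for 16 hours before the ATP read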
MPTP block: permeability transition pore inhibition; isolated mouse mitochondria, Ca2+ swelling absorbance, 30 min; inhibition, % at 10 µM; 1.4% of 360,000 active; AID 602449;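 active = inhibition of 50% or more, scaled per plate between neutral and stimulator controls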;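 note: 0% = DMSO wells given calcium and 100% = 1 mM EGTA wells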
UBC13 polyUb: blocks human UBC13 polyubiquitin chain formation | P61088 | TR-FRET | inhibition, % at 20 µM | 0.47% of 330,000 active | AID 485273; in the data active = inhibition above about 45%, passing the limit was not always enough
MIN6 prolif-2: confirmation of inducers of beta-cell replication in MIN6 cells | shares compounds with MIN6 prolif-1 | MIN6 beta-cell proliferation, ATPlite luminescence, 48 h; cells kept in 0.2% serum; scaled between 0.2% and 10% serum | proliferation increase, % at 50 µM | 920 tested, under 10 active;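 active = proliferation increase above 40% at any of the four tested concentrations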
* = called active by the depositor. A selection: hits, their analogues and other compounds. The true share with any hit is near 3%.

How did O=C(Nc1cccc(Cl)c1)c1cc(F)cc2c1OCOC2 do in these assays?
Apaf-1 inh: -6.1; MIN6 prolif-1: -1.7; Exocytosis inh: -7.1; iPSC survival up: 0.6; MPTP block: 0.4; UBC13 polyUb: 6.5

How did N#Cc1ccccc1OCC(=O)NC1CCCCCC1 do in these assays?
Exocytosis inh: -3.1; iPSC survival up: -1.7; MPTP block: 0.7

Results for CCOCCCn1c(=NC(=O)c2cccs2)c(C#N)cc2c(=O)n3ccccc3nc21 ?
Apaf-1 inh: -12.1; MIN6 prolif-1: 13.5*; Exocytosis inh: 2.5; iPSC survival up: 0.0; MPTP block: 0.8; UBC13 polyUb: -3.5; MIN6 prolif-2: 3.1

How did O=[N+]([O-])c1ccc(Cl)c(CN2CCN(c3ncccn3)CC2)c1 do in these assays?
Apaf-1 inh: -9.9; MIN6 prolif-1: 3.3; Exocytosis inh: -5.8; iPSC survival up: -0.3; MPTP block: 1.5; UBC13 polyUb: 3.0

How did CNC(=O)c1ccccc1NC(=O)c1cccc(S(=O)(=O)N2CCCCC2)c1 do in these assays?
Apaf-1 inh: -14.9; MIN6 prolif-1: 7.6*; Exocytosis inh: -1.0; iPSC survival up: -0.8; MPTP block: 0.9; UBC13 polyUb: 16.6; MIN6 prolif-2: -3.6

How did O=C(CC1SC(N2CCCC2)=NC1=O)Nc1ccc(C(=O)N2CCN(c3cccc(Cl)c3)CC2)cc1 (configuration not stated) do in these assays?
Apaf-1 inh: 9.7; MIN6 prolif-1: -0.3; Exocytosis inh: 3.4; iPSC survival up: -0.3; MPTP block: -1.6; UBC13 polyUb: 9.4

Results for N#Cc1ccc(CC(=O)c2ccccc2)[nH]c1=O ?
Exocytosis inh: 22.3; iPSC survival up: 0.4; MPTP block: -0.7

Results for CCOC(=O)C1=C(COC(=O)/C=C/c2ccccc2)NC(=O)NC1C (configuration not stated) ?
Apaf-1 inh: 9.4; MIN6 prolif-1: 11.6*; Exocytosis inh: -7.8; iPSC survival up: -0.4; MPTP block: -1.6; UBC13 polyUb: -0.7; MIN6 prolif-2: 4.7

What do the screens show for `CCOC(=O)/C(C(=Nc1ccccc1)Nc1ccccc1)=C(\C)O`?
Apaf-1 inh: 4.6; MIN6 prolif-1: 7.0*; Exocytosis inh: -2.8; iPSC survival up: -0.1; MPTP block: 0.4; UBC13 polyUb: 0.8; MIN6 prolif-2: -5.2

Results for O=C(CCNC(=O)N1CC(=O)Nc2ccccc21)Nc1ccc(F)c(Cl)c1 ?
Apaf-1 inh: -0.6; MIN6 prolif-1: 4.9*; Exocytosis inh: -2.2; iPSC survival up: -0.1; MPTP block: -1.7; UBC13 polyUb: 6.9; MIN6 prolif-2: -1.9

Results for CCN(C[C@H]1N[C@@](Cc2ccccc2)(C(=O)OC)[C@H]2C(=O)N(Cc3ccccc3)C(=O)[C@@H]12)S(=O)(=O)c1ccc(C(C)(C)C)cc1 ?
Apaf-1 inh: 19.0; MIN6 prolif-1: -1.5; Exocytosis inh: -3.4; iPSC survival up: -1.5; MPTP block: 0.6; UBC13 polyUb: -22.7

How did O=C(Cc1cc(=O)oc2cc(O)ccc12)NC(Cc1ccc(Cl)cc1)C(=O)O (configuration not stated) do in these assays?
Apaf-1 inh: 7.4; MIN6 prolif-1: -1.0; Exocytosis inh: 2.3; iPSC survival up: 0.6; MPTP block: -0.8; UBC13 polyUb: 14.4

What do the screens show for `CC(C)c1nc2sc3c(SCC(N)=O)ncnc3c2c2c1CCC2`?
Apaf-1 inh: 1.3; MIN6 prolif-1: 5.1*; Exocytosis inh: 0.1; iPSC survival up: 0.1; MPTP block: 1.5; UBC13 polyUb: -54.0; MIN6 prolif-2: 5.1

What do the screens show for `COc1cccc(/C=N/NC(=O)CO/N=C(\C)c2cccs2)c1OC`?
Apaf-1 inh: 8.9; MIN6 prolif-1: 4.6*; Exocytosis inh: 4.3; iPSC survival up: 2.9; MPTP block: 1.2; UBC13 polyUb: -0.5; MIN6 prolif-2: -0.4
